≈ marks a conversion by molar mass, not a printed value.
Assays:
J774.A1 = experiment: Cytotoxicity against J774A.1 cells assessed as reduction in cell viability at 31.3 microg/ml; type: toxicity, cell-based; conditions: mouse, dose 31.3 µg/ml
In short: (§1)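 Cells in DMEM with 10% FBS and 1% Pen/Strep, seeded at 10,000 cells/well and held overnight at 37 °C, 5% CO2. Compounds added at final 31.3-0.12 µg/mL (0.05% DMSO vehicle) for 24 h. Resazurin then added for 6 h; fluorescence read at ex 560/em 590. Triton X-100 1% as positive control; values normalized to vehicle. Run in quadruplicate.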

HEK293 = experiment: Cytotoxicity against human HEK-293 cells assessed as reduction in cell viability at 31.3 microg/ml; type: toxicity, cell-based; conditions: dose 31.3 µg/ml; in short: as §1
Aspergillus fumigatus [1] = experiment: Antifungal activity against Aspergillus fumigatus NRRL 6113 assessed as fungal growth inhibition by double dilution method; type: functional
Kodamaea ohmeri = experiment: Antifungal activity against Kodamaea ohmeri AR Bank # 396 assessed as fungal growth inhibition by double dilution method; type: functional
In short: (§2)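 Broth microdilution after CLSI M27-A3/M38-A2 with minor changes. Single colony grown overnight in YPD at 35 °C, 200 rpm. Compound final range 0.06-31.3 µg/mL; incubated 48 h at 35 °C.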

[Candida] auris [2] = Antifungal activity against Candida auris AR Bank # 0384 assessed as fungal growth inhibition by double dilution method; type: functional; conditions: Candidozyma auris; in short: as §2
Aspergillus fumigatus [3] = experiment: Antifungal activity against Aspergillus fumigatus NRRL 163 assessed as fungal growth inhibition by double dilution method; type: functional
[Candida] auris [4] = Antifungal activity against Candida auris AR Bank # 388 assessed as fungal growth inhibition by double dilution method; type: functional; conditions: Candidozyma auris; in short: as §2
Aspergillus fumigatus [5] = experiment: Antifungal activity against Aspergillus fumigatus NRRL 5109 assessed as fungal growth inhibition by double dilution method; type: functional
[Candida] auris [6] = Antifungal activity against Candida auris AR Bank # 381 assessed as fungal growth inhibition by double dilution method; type: functional; conditions: Candidozyma auris; in short: as §2
Candida albicans [7] = experiment: Antifungal activity against itraconazole/fluconazole resistant Candida albicans ATCC 90819 assessed as fungal growth inhibition by double dilution method; type: functional
In short: (§3)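 Broth microdilution after CLSI M27-A3/M38-A2 with minor modifications. A single colony was grown overnight in YPD at 35 °C with shaking at 200 rpm. Cells were mixed 1:1 with compound (final 0.06-31.3 µg/mL, from DMSO stocks) and incubated 48 h at 35 °C.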

Clavispora lusitaniae = experiment: Antifungal activity against Clavispora lusitaniae AR Bank # 398 assessed as fungal growth inhibition by double dilution method; type: functional; in short: as §2
Nakaseomyces glabratus [8] = experiment: Antifungal activity against Candida glabrata ATCC 2001 assessed as fungal growth inhibition by double dilution method; type: functional; in short: as §2
[Candida] haemuloni [9] = Antifungal activity against Candida haemulonii AR Bank # 395 assessed as fungal growth inhibition by double dilution method; type: functional; conditions: Candidozyma haemuli; in short: as §2
Aspergillus flavus = experiment: Antifungal activity against Aspergillus flavus ATCC MYA-3631 assessed as fungal growth inhibition by double dilution method; type: functional
Candida albicans [10] = experiment: Antifungal activity against itraconazole/fluconazole susceptible Candida albicans ATCC MYA-2310 assessed as fungal growth inhibition by double dilution method; type: functional; in short: as §3
[Candida] auris [11] = Antifungal activity against Candida auris AR Bank # 387 assessed as fungal growth inhibition by double dilution method; type: functional; conditions: Candidozyma auris; in short: as §2
Candida albicans [12] = experiment: Antifungal activity against Candida albicans ATCC 64124 assessed as fungal growth inhibition by double dilution method; type: functional; in short: as §3
Aspergillus nidulans = experiment: Antifungal activity against Aspergillus nidulans ATCC 38163 assessed as fungal growth inhibition by double dilution method; type: functional
[Candida] auris [13] = Antifungal activity against Candida auris AR Bank # 384 assessed as fungal growth inhibition by double dilution method; type: functional; conditions: Candidozyma auris; in short: as §2
[Candida] auris [14] = Antifungal activity against Candida auris AR Bank # 383 assessed as fungal growth inhibition by double dilution method; type: functional; conditions: Candidozyma auris; in short: as §2
[Candida] auris [15] = Antifungal activity against Candida auris AR Bank # 386 assessed as fungal growth inhibition by double dilution method; type: functional; conditions: Candidozyma auris; in short: as §2
Pichia kudriavzevii [16] = experiment: Antifungal activity against Pichia kudriavzevii AR Bank # 397 assessed as fungal growth inhibition by double dilution method; type: functional; in short: as §2
Candida duobushaemulonii [17] = experiment: Antifungal activity against Candida duobushaemulonii AR Bank # 394 assessed as fungal growth inhibition by double dilution method; type: functional; conditions: Candidozyma duobushaemuli; in short: as §2
Candida albicans [18] = experiment: Antifungal activity against itraconazole/fluconazole resistant Candida albicans ATCC MYA-1003 assessed as fungal growth inhibition by double dilution method; type: functional; in short: as §3
Candida duobushaemulonii [19] = experiment: Antifungal activity against Candida duobushaemulonii AR Bank # 392 assessed as fungal growth inhibition by double dilution method; type: functional; conditions: Candidozyma duobushaemuli; in short: as §2
[Candida] auris [20] = Antifungal activity against Candida auris AR Bank # 0390 assessed as fungal growth inhibition by double dilution method; type: functional; conditions: Candidozyma auris; in short: as §2
Saccharomyces cerevisiae [21] = experiment: Antifungal activity against Saccharomyces cerevisiae AR Bank # 400 assessed as fungal growth inhibition by double dilution method; type: functional; in short: as §2
Pichia kudriavzevii [22] = experiment: Antifungal activity against Pichia kudriavzevii ATCC 6258 assessed as fungal growth inhibition by double dilution method; type: functional; in short: as §2
Saccharomyces cerevisiae [23] = experiment: Antifungal activity against Saccharomyces cerevisiae AR Bank # 399 assessed as fungal growth inhibition by double dilution method; type: functional; in short: as §2
Aspergillus terreus = experiment: Antifungal activity against Aspergillus terreus ATCC MYA-3633 assessed as fungal growth inhibition by double dilution method; type: functional
[Candida] auris [24] = Antifungal activity against Candida auris AR Bank # 389 assessed as fungal growth inhibition by double dilution method; type: functional; conditions: Candidozyma auris; in short: as §2
Nakaseomyces glabratus [25] = experiment: Antifungal activity against Candida glabrata ATCC 22019 assessed as fungal growth inhibition by double dilution method; type: functional; in short: as §2
Candida duobushaemulonii [26] = experiment: Antifungal activity against Candida duobushaemulonii AR Bank # 391 assessed as fungal growth inhibition by double dilution method; type: functional; conditions: Candidozyma duobushaemuli; in short: as §2
Candida albicans [27] = experiment: Antifungal activity against itraconazole/fluconazole resistant Candida albicans ATCC MYA-1237 assessed as fungal growth inhibition by double dilution method; type: functional; in short: as §3
Candida albicans [28] = experiment: Antifungal activity against itraconazole/fluconazole susceptible Candida albicans ATCC MYA-2876 assessed as fungal growth inhibition by double dilution method; type: functional; in short: as §3
Candida albicans [29] = experiment: Antifungal activity against Candida albicans ATCC 10231 assessed as fungal growth inhibition by double dilution method; type: functional; in short: as §2
[Candida] haemuloni [30] = Antifungal activity against Candida haemulonii AR Bank # 393 assessed as fungal growth inhibition by double dilution method; type: functional; conditions: Candidozyma haemuli; in short: as §2
[Candida] auris [31] = Antifungal activity against Candida auris AR Bank # 382 assessed as fungal growth inhibition by double dilution method; type: functional; conditions: Candidozyma auris; in short: as §2
[Candida] auris [32] = Antifungal activity against Candida auris AR Bank # 385 assessed as fungal growth inhibition by double dilution method; type: functional; conditions: Candidozyma auris; in short: as §2
Cryptococcus neoformans = experiment: Antifungal activity against Cryptococcus neoformans ATCC MYA-895 assessed as fungal growth inhibition by double dilution method; type: functional; in short: as §2
[Candida] auris [33] = Antifungal activity against Candida auris AR Bank # 390 assessed as fungal growth inhibition by double dilution method; type: functional; conditions: Candidozyma auris; in short: as §2

In the case of `C[C@@H]1[C@H](O)[C@@H](C)/C=C/C=C/C=C/C=C/C=C/C=C/C=C/[C@H](O[C@@H]2O[C@H](C)[C@@H](O)[C@H](N)[C@@H]2O)C[C@@H]2O[C@](O)(C[C@@H](O)C[C@@H](O)[C@H](O)CC[C@@H](O)C[C@@H](O)CC(=O)O[C@H]1C)C[C@H](O)[C@H]2C(=O)O` [AMPHOTERICIN B], the Activity (J774.A1) is reported as “Non-Toxic”, the Activity (HEK293) is reported as “Non-Toxic” and the MIC (Aspergillus fumigatus [1]) is reported as 1.95 µg/mL (≈ 2.11 µM). It also gave an MIC (Kodamaea ohmeri) of 1.95 µg/mL (≈ 2.11 µM), an MIC ([Candida] auris [2]) of 1.95 µg/mL (≈ 2.11 µM) and an MIC (Aspergillus fumigatus [3]) of 0.98 µg/mL (≈ 1.06 µM). It also gave an MIC ([Candida] auris [4]) of 1.95 µg/mL (≈ 2.11 µM), an MIC (Aspergillus fumigatus [5]) of 0.98 µg/mL (≈ 1.06 µM) and an MIC ([Candida] auris [6]) of 0.98 µg/mL (≈ 1.06 µM). The MIC (Candida albicans [7]) was 0.98 µg/mL (≈ 1.06 µM), the MIC (Clavispora lusitaniae) was 3.9 µg/mL (≈ 4.22 µM) and the MIC (Nakaseomyces glabratus [8]) was 0.98 µg/mL (≈ 1.06 µM). For the same molecule, the MIC ([Candida] haemuloni [9]) was 3.9 µg/mL (≈ 4.22 µM), the MIC (Aspergillus flavus) was 31.3 µg/mL (≈ 33.9 µM) and the MIC (Candida albicans [10]) was 0.98 µg/mL (≈ 1.06 µM). The MIC ([Candida] auris [11]) was 0.98 µg/mL (≈ 1.06 µM), the MIC (Candida albicans [12]) was 1.95 µg/mL (≈ 2.11 µM) and the MIC (Aspergillus nidulans) was 15.6 µg/mL (≈ 16.9 µM). The MIC ([Candida] auris [13]) was 1.95 µg/mL (≈ 2.11 µM), the MIC ([Candida] auris [14]) was 1.95 µg/mL (≈ 2.11 µM) and the MIC ([Candida] auris [15]) was 0.98 µg/mL (≈ 1.06 µM). The MIC (Pichia kudriavzevii [16]) was 0.49 µg/mL (≈ 0.53 µM), the MIC (Candida duobushaemulonii [17]) was 0.98 µg/mL (≈ 1.06 µM) and the MIC (Candida albicans [18]) was 0.98 µg/mL (≈ 1.06 µM). It also gave an MIC (Candida duobushaemulonii [19]) of 7.8 µg/mL (≈ 8.44 µM), an MIC ([Candida] auris [20]) of 1.95 µg/mL (≈ 2.11 µM) and an MIC (Saccharomyces cerevisiae [21]) of 1.95 µg/mL (≈ 2.11 µM). It also gave an MIC (Pichia kudriavzevii [22]) of 0.98 µg/mL (≈ 1.06 µM), an MIC (Saccharomyces cerevisiae [23]) of 15.6 µg/mL (≈ 16.9 µM) and an MIC (Aspergillus terreus) of 3.9 µg/mL (≈ 4.22 µM). For the same molecule, the MIC ([Candida] auris [24]) was 1.95 µg/mL (≈ 2.11 µM), the MIC (Nakaseomyces glabratus [25]) was 0.98 µg/mL (≈ 1.06 µM) and the MIC (Candida duobushaemulonii [26]) was 7.8 µg/mL (≈ 8.44 µM). It also gave an MIC (Candida albicans [27]) of 1.95 µg/mL (≈ 2.11 µM), an MIC (Candida albicans [28]) of 1.95 µg/mL (≈ 2.11 µM) and an MIC (Candida albicans [29]) of 1.95 µg/mL (≈ 2.11 µM). For the same molecule, the MIC ([Candida] haemuloni [30]) was 15.6 µg/mL (≈ 16.9 µM), the MIC ([Candida] auris [31]) was 0.98 µg/mL (≈ 1.06 µM) and the MIC ([Candida] auris [32]) was 1.95 µg/mL (≈ 2.11 µM). It also gave an MIC (Cryptococcus neoformans) of 7.8 µg/mL (≈ 8.44 µM) and an MIC ([Candida] auris [33]) of 1.95 µg/mL (≈ 2.11 µM).
